GalR3 antag – antagonists of human GalR3. HEK293 GalR3-CNG cAMP membrane potential fluorescence; galR3 body fused to GalR1 C-terminus. 360,000 compounds, 0.44% hits. O60755. inhibition, % at 3 µM;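 active means inhibition above the screen-wide average plus 3 SD, cut at about 13% in these data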;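 further: forskolin and galanin both at EC90 stimulate the cells; cAMP rise reported by CNG channel membrane potential dye signal; 0% = forskolin plus galanin with DMSO and 100% = forskolin alone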
CHO parental Ca – counter-screen for OX1R antagonists: effect in parental CHO cells; inhibition, % at 5.6 µM; parental CHO-K1, ATP-induced calcium, Fluo-8 fluorescence; 330,000 compounds, 0.63% hits; AID 463079;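 active means inhibition above that plate's mean sample inhibition plus 3 SD, cut at about 26% in these data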;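 further: 0% = ATP-challenged DMSO wells and 100% = DMSO wells without ATP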
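Material – parental CHO cells · Reagent – ATP stimulus · Compound – single nominal dose of 5.6 µM per compound · Detection – Fluo-8 fluorescence · Read-out basis – percent inhibition of calcium signal · Controls – ATP-challenged DMSO wells low, unchallenged DMSO wells high · Repeats – no replicates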
GPR7 antag – blocks human GPR7 receptor signaling; 290,000 compounds, 1.1% hits; AID 1861; inhibition, % at 4.4 µM; GPR7-expressing cells, fluorescence antagonist assay; P48145; in the data active means inhibition above about 16%, passing the limit was not always enough;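 further: cells stimulated with the agonist NPW; 0% = agonist with vehicle and 100% = vehicle without agonist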
OX1R antag-1 – antagonists of human orexin 1 receptor. O43613. CHO/OX1R cells, Fluo-8 calcium fluorescence, orexin A. inhibition, % at 5 µM. 330,000 compounds, 0.43% hits. AID 434989;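 active means inhibition above its plate's threshold, mean inhibition of all tested compounds on the plate plus 3 SD, cut at about 37% in these data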;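 further: 0% = orexin A challenge wells and 100% = SB-334867-A antagonist wells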
Target sequence (O43613 whole entry, looked up): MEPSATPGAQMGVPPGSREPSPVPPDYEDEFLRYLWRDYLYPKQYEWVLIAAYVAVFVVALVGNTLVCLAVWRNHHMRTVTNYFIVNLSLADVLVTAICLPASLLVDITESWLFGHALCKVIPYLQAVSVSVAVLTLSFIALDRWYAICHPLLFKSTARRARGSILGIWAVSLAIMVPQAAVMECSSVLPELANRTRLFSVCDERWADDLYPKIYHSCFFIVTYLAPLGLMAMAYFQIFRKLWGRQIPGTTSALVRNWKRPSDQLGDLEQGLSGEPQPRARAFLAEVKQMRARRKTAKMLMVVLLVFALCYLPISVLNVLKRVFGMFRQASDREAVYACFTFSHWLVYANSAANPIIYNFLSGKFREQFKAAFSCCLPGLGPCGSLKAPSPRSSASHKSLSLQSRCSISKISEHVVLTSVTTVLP
OX1R antag-2 – antagonists of human orexin 1 receptor (OX1R) | O43613 | 330,000 compounds, 1.8% hits | OX1R-expressing cells, FRET antagonist read-out | AID 485270 | inhibition, % at 6.6 µM; in the data active means inhibition mostly above about 38%, no sharp cut-off; inactive means mostly below about 40%;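 further: 0% = agonist challenge alone and 100% = reference antagonist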
OX1R Ca confirm – confirmation of human orexin 1 receptor antagonists. 1,100 compounds, 38% hits. inhibition, % at 5 µM. CHO/OX1R cells, orexin A calcium Fluo-8 fluorescence. shares compounds with OX1R antag-1; in the data active means inhibition above about 29%;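 further: 0% = agonist challenge alone and 100% = reference antagonist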
CHO Ca triplic – counter-screen for OX1R antagonists: effect in parental CHO cells; shares compounds with OX1R antag-1; parental CHO-K1, ATP-induced calcium, Fluo-8 fluorescence; inhibition, % at 5.6 µM; 1,100 compounds, 9.3% hits; AID 492965;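 active means inhibition above a per-plate limit, the mean inhibition of that plate's test compounds plus 3 SD, cut at about 25% in these data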;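 further: 0% = ATP challenge with DMSO and 100% = DMSO without ATP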
OX1R HTRF confirm – confirmation of human orexin 1 receptor antagonists, HTRF format; shares compounds with OX1R antag-2; OX1R-expressing cells, HTRF antagonist assay; inhibition, % at 6.6 µM; 1,800 compounds, 49% hits; AID 492964; in the data active means inhibition above about 55%;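 further: CHO cells expressing OX1R stimulated with orexin A at about EC80; 0% = agonist challenge alone and 100% = reference antagonist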
CHO-K1 HTRF – signal in parental CHO-K1 cells, OX1R antagonist counter-screen | inhibition, % at 6.6 µM | shares compounds with OX1R antag-2 | HTRF counterscreen | 1,800 compounds, 48% hits; in the data active means inhibition above about 17%;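 further: 0% = agonist challenge with vehicle and 100% = vehicle alone without agonist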
An asterisk follows results filed as active. Hits are enriched below; roughly 3.1% of the tested compounds scored in any of these assays.

How did O=C(Nc1ccc(S(=O)(=O)N2CCc3ccccc32)cc1)c1ccc2c(c1)OCO2 do in these assays?
GalR3 antag: -7; CHO parental Ca: 19; GPR7 antag: -2; OX1R antag-1: 25; OX1R antag-2: 20; OX1R Ca confirm: 10; CHO Ca triplic: 8

How did COc1ccc(CN(CC(O)COCc2ccccc2)S(=O)(=O)c2ccccc2Br)cc1OC (stereo unspecified) do in these assays?
GalR3 antag: -7; CHO parental Ca: -11; OX1R antag-1: 55*; OX1R antag-2: 46*; OX1R Ca confirm: 21; CHO Ca triplic: -16; OX1R HTRF confirm: 68*; CHO-K1 HTRF: -2

How did CC(C)c1ccc(CNc2ncccn2)cc1 do in these assays?
GalR3 antag: 2; CHO parental Ca: 5; GPR7 antag: 5; OX1R antag-1: -4; OX1R antag-2: -3

What do the screens show for `O=C(CNC(=O)N1CC(=O)Nc2ccccc21)NCCc1cccc(F)c1`?
GalR3 antag: -11; CHO parental Ca: 8; GPR7 antag: -1; OX1R antag-1: -5; OX1R antag-2: 15

Results for COc1cccc(NC(=O)CN(C)C(=O)c2ccccc2-c2nc3ccccc3s2)c1 ?
GalR3 antag: -4; CHO parental Ca: -37; OX1R antag-1: 17; OX1R antag-2: 100*; OX1R Ca confirm: 17; CHO Ca triplic: -5; OX1R HTRF confirm: 88*; CHO-K1 HTRF: 5

What do the screens show for `COc1ccc2oc(=Nc3cc(F)ccc3F)c(C(N)=O)cc2c1`?
GalR3 antag: -6; CHO parental Ca: 4; GPR7 antag: 7; OX1R antag-1: 27; OX1R antag-2: 87*; OX1R Ca confirm: 43*; CHO Ca triplic: 1; OX1R HTRF confirm: 75*; CHO-K1 HTRF: 11

How did CCn1c(N)c(C(=O)Nc2ccccc2C(=O)OC)sc1=S do in these assays?
GalR3 antag: 1; CHO parental Ca: -10; GPR7 antag: -11; OX1R antag-1: 43; OX1R antag-2: 83*; OX1R Ca confirm: 42*; CHO Ca triplic: -13; OX1R HTRF confirm: 86*; CHO-K1 HTRF: 7

Results for Cc1c(C(=O)Nc2ccc(N3CCOCC3)cc2)oc2ccccc12 ?
GalR3 antag: -6; CHO parental Ca: 1; GPR7 antag: 0; OX1R antag-1: 73*; OX1R antag-2: 100*; OX1R Ca confirm: 73*; CHO Ca triplic: 6; OX1R HTRF confirm: 90*; CHO-K1 HTRF: 15

Results for O=c1nc(-c2ccccc2)c(-c2ccccc2)n[nH]1 ?
GalR3 antag: -11; GPR7 antag: 11

What do the screens show for `COCC(C)NC(=O)CCc1nnc(C2(c3ccc(Cl)cc3)CCC2)o1` (stereo unspecified)?
GalR3 antag: 1; CHO parental Ca: -12; GPR7 antag: -8; OX1R antag-1: -21; OX1R antag-2: 3

Results for C=CCN1C(=O)/C(=C/c2ccc(O)c(OC)c2)S/C1=N/c1nccs1 ?
GalR3 antag: -4; CHO parental Ca: 31; GPR7 antag: -10; OX1R antag-1: 41; OX1R antag-2: 89*; OX1R Ca confirm: 36*; CHO Ca triplic: 22; OX1R HTRF confirm: 66*; CHO-K1 HTRF: 13

Results for Cc1ccc(NC2CCCN(C(=O)c3cn(C)c4ccccc34)C2)cc1C (stereo unspecified) ?
GalR3 antag: -4; CHO parental Ca: -14; GPR7 antag: -6; OX1R antag-1: 27; OX1R antag-2: 80*; OX1R Ca confirm: 23; CHO Ca triplic: -12; OX1R HTRF confirm: 90*; CHO-K1 HTRF: 2

What do the screens show for `Cc1cc(C(=O)NCc2cccc(Cl)c2)c2ccccc2n1`?
CHO parental Ca: -11; GPR7 antag: -9; OX1R antag-1: 26; OX1R antag-2: 87*; OX1R Ca confirm: 31*; CHO Ca triplic: -3; OX1R HTRF confirm: 67*; CHO-K1 HTRF: 1

Screening results deposited in PubChem BioAssay by The Scripps Research Institute Molecular Screening Center.
